Measurements taken from ChEMBL document CHEMBL1139880, “Potent and selective agonists of human melanocortin receptor 5: cyclic analogues of alpha-melanocyte-stimulating hormone” (J Med Chem, 2007).
Starred links: 1 amine or outer side, 2 acyl side, 3 side chain; linkers in the order of their positions; H or OH if unused. Positions of bridges follow the written chain, without caps; N, C: chain ends. Non-standard residues stand in square brackets, D forms with d. Residues, ends and D or L forms follow the SMILES beside them. ξ: configuration not given here. X7 = O=C([C@H](Cc1ccc(Cc2ccccc2)cc1)N[*:1])[*:2]; Oic(3aξ,7aξ) = O=C(O)[C@@H]1CC2CCCCC2N1; Pip = O=C(O)[C@@H]1CCCCN1; Nle = CCCC[C@H](N)C(=O)O

Columns and labels:
Melanocortin receptor 3 [1] = biological target: T1, Melanocortin receptor 3 (Homo sapiens, UniProt P41968); experiment: Agonist activity at human MC3R expressed in CHO cells assessed as cAMP accumulation at 5 uM relative to [125I]NDPalphaMSH; type: functional, cell-based
T1 sequence (P41968 whole entry): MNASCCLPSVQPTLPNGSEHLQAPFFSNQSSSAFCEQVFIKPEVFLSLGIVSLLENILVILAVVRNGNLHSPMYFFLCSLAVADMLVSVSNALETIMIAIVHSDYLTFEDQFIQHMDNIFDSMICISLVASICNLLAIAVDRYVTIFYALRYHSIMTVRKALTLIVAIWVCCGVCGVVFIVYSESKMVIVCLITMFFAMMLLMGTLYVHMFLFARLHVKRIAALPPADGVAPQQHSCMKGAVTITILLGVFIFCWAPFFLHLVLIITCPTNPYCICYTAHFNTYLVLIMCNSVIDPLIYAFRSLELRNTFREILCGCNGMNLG

[2] = biological target: Melanocortin receptor (M4 and M5) (Homo sapiens) (UniProt P32245+P33032); experiment: Selectivity for human cloned MC5R over human cloned MC4R; type: protein assay
Sequence of Melanocortin receptor (M4 and M5) (Homo sapiens) (P32245 whole entry, looked up): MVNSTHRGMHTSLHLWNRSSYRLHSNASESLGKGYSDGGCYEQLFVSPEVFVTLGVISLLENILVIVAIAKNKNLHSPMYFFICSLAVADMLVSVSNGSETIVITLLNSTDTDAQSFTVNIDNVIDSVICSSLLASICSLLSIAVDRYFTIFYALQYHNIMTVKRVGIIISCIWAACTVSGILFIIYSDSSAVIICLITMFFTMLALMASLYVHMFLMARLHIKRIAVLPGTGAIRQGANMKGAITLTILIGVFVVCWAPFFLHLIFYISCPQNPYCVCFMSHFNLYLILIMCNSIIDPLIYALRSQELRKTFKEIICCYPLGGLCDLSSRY
Sequence of Melanocortin receptor (M4 and M5) (Homo sapiens) (P33032 whole entry, looked up): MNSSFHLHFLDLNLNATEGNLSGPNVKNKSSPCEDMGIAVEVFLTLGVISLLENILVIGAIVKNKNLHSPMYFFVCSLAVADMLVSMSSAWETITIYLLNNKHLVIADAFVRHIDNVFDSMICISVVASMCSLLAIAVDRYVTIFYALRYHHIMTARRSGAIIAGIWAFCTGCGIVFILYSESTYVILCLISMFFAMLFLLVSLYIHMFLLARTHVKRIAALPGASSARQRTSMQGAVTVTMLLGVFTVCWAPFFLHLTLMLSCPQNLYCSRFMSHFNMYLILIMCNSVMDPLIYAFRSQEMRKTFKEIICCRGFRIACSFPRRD

Melanocortin receptor 4 [3] = biological target: T2, Melanocortin receptor 4 (Homo sapiens, UniProt P32245); experiment: Agonist activity at human MC4R expressed in CHO cells assessed as cAMP accumulation at 5 uM relative to [125I]NDPalphaMSH; type: functional, cell-based; settings: filed as agonist
T2 sequence (P32245 whole entry): as the sequence (P32245 whole entry, looked up) above

Homo sapiens [4] = organism: Homo sapiens; experiment: Selectivity for human cloned MC5R over human cloned MC1bR
Homo sapiens [5] = organism: Homo sapiens; experiment: Selectivity for human cloned MC5R over human cloned MC3R
Melanocortin receptor 3 [6] = biological target: T1, Melanocortin receptor 3; experiment: Agonist activity at human MC3R expressed in CHO cells assessed as cAMP accumulation; type: functional, cell-based
Procedure, shortened: (§1)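 Dissociated CHO cells were spun 5 min and resuspended in Earle's balanced salt solution with 10 mM HEPES pH 7.5, 5 mM MgCl2, 1 mM glutamine and 1 mg/mL BSA. They were incubated 40 min at room temperature with compound (0.003–5000 nM) plus 0.6 mM IBMX, then lysed with 0.1 M HCl. cAMP was measured by Flashplate cAMP assay.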

Melanocortin receptor 4 [7] = biological target: T2, Melanocortin receptor 4; experiment: Displacement of [125I]NDPalphaMSH from human cloned MC4R expressed in CHO cells; type: cell-based
Melanocortin receptor 5 [8] = biological target: T3, Melanocortin receptor 5 (Homo sapiens, UniProt P33032); experiment: Displacement of [125I]NDPalphaMSH from human cloned MC5R expressed in CHO cells; type: cell-based
T3 sequence (P33032 whole entry): as the sequence (P33032 whole entry, looked up) above

Melanocortin receptor 3 [9] = biological target: T1, Melanocortin receptor 3; experiment: Displacement of [125I]NDPalphaMSH from human cloned MC3R expressed in CHO cells; type: cell-based
[10] = biological target: T4, Melanocyte-stimulating hormone receptor (Homo sapiens, UniProt Q01726); experiment: Agonist activity at human melanocortin receptor 1b expressed in CHO cells assessed as cAMP accumulation; type: functional, cell-based; procedure, shortened: as §1
Target sequence in this assay (Q01726 whole entry): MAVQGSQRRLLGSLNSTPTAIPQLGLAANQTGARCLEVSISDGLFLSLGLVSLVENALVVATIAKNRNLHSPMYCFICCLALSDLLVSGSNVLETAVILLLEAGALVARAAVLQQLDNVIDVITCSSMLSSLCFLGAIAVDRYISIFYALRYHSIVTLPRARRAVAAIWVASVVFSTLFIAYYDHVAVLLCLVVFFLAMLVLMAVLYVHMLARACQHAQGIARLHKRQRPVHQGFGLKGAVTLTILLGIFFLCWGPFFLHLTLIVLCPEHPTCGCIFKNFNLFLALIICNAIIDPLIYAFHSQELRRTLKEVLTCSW

Melanocortin receptor 5 [11] = biological target: T3, Melanocortin receptor 5; experiment: Agonist activity at human MC5R expressed in CHO cells assessed as cAMP accumulation; type: functional, cell-based
[12] = biological target: T4, Melanocyte-stimulating hormone receptor; experiment: Displacement of [125I]NDPalphaMSH from human cloned melanocortin receptor 1b expressed in CHO cells; type: cell-based
Target sequence in this assay (Q01726 whole entry): as above

[13] = biological target: T4, Melanocyte-stimulating hormone receptor; experiment: Agonist activity at human melanocortin receptor 1b expressed in CHO cells assessed as cAMP accumulation at 1 uM relative to [125I]NDPalphaMSH; type: functional, cell-based
Target sequence in this assay (Q01726 whole entry, looked up): as the sequence (Q01726 whole entry) above

Melanocortin receptor 3 [14] = biological target: T1, Melanocortin receptor 3; experiment: Agonist activity at human MC3R expressed in CHO cells assessed as cAMP accumulation at 1 uM relative to [125I]NDPalphaMSH; type: functional, cell-based
Melanocortin receptor 4 [15] = biological target: T2, Melanocortin receptor 4; experiment: Agonist activity at human MC4R expressed in CHO cells assessed as cAMP accumulation at […] relative to [125I]NDPalphaMSH; type: functional, cell-based; settings: filed as partial agonist
Melanocortin receptor 4 [16] = biological target: T2, Melanocortin receptor 4; experiment: Agonist activity at human MC4R expressed in CHO cells assessed as cAMP accumulation at 10 uM relative to [125I]NDPalphaMSH; type: functional, cell-based
Melanocortin receptor 3 [17] = biological target: T1, Melanocortin receptor 3; experiment: Agonist activity at human MC3R expressed in CHO cells assessed as cAMP accumulation at 10 uM relative to [125I]NDPalphaMSH; type: functional, cell-based

SMILES | EC50 (Melanocortin receptor 3 [6]) | IC50 (Melanocortin receptor 4 [7]) | IC50 (Melanocortin receptor 5 [8]) | IC50 (Melanocortin receptor 3 [9]) | EC50 [10] | EC50 (Melanocortin receptor 5 [11]) | IC50 [12] | other results
CCCC[C@H](NC(C)=O)C(=O)N[C@H]1CC(=O)NCCCC[C@@H](C(N)=O)NC(=O)[C@H](Cc2c[nH]c3ccccc23)NC(=O)[C@@H]2CCCN2C(=O)[C@H](Cc2ccc(-c3ccccc3)cc2)NC(=O)[C@@H]2CC3CCCCC3N2C1=O (stereo not given in full) |  |  |  |  |  |  |  | Activity (Melanocortin receptor 3 [1]): 1%; Ratio IC50 [2]: 470; Activity (Melanocortin receptor 4 [3]): 97%; Ratio IC50 (Homo sapiens [4]): 780; Ratio IC50 (Homo sapiens [5]): 440
CCCC[C@H](NC(C)=O)C(=O)N[C@H]1CC(=O)NCCCC[C@@H](C(N)=O)NC(=O)[C@H](Cc2c[nH]c3ccccc23)NC(=O)[C@@H]2CCCN2C(=O)[C@@H](Cc2ccc(Cl)cc2)NC(=O)[C@H](Cc2c[nH]cn2)NC1=O | > 5000 nM | 4.5 µM (antagonist) | 1300 nM (antagonist) | > 20000 nM | 63 nM (agonist) | 82 nM (agonist) | 560 nM (antagonist) | 
CCCC[C@H](NC(C)=O)C(=O)N[C@H]1CC(=O)NCCCC[C@@H](C(N)=O)NC(=O)[C@H](Cc2c[nH]c3ccccc23)NC(=O)[C@@H]2CCCCN2C(=O)[C@H](Cc2ccc(Cc3ccccc3)cc2)NC(=O)[C@@H]2CC3CCCCC3N2C1=O (stereo not given in full) (Ac-[Nle]D[Oic(3aξ,7aξ)][X7][Pip]WK-NH2; lactam 2-7) |  |  |  |  |  |  |  | Activity [13]: 3%; Activity (Melanocortin receptor 3 [14]): 2%
CCCC[C@H](NC(C)=O)C(=O)N[C@H]1CC(=O)NCCCC[C@@H](C(N)=O)NC(=O)[C@H](Cc2c[nH]c3ccccc23)NC(=O)[C@@H]2CCCCN2C(=O)[C@H](Cc2ccc(-c3ccccc3)cc2)NC(=O)[C@H](Cc2c[nH]cn2)NC1=O |  |  |  |  |  |  |  | Ratio IC50 [2]: 790; Ratio IC50 (Homo sapiens [4]): 8; Activity (Melanocortin receptor 4 [15]): 41%; Ratio IC50 (Homo sapiens [5]): 1940
CCCC[C@H](NC(C)=O)C(=O)N[C@H]1CC(=O)NCCCC[C@@H](C(N)=O)NC(=O)[C@H](Cc2cc3ccccc3[nH]2)NC(=O)[C@@H]2CCCN2C(=O)[C@H](Cc2ccccc2)NC(=O)[C@H](Cc2cnc[nH]2)NC1=O |  |  |  |  |  |  |  | Activity (Melanocortin receptor 4 [16]): 7%; Activity (Melanocortin receptor 3 [17]): 5%
CCCC[C@H](NC(C)=O)C(=O)N[C@H]1CC(=O)NCCCC[C@@H](C(N)=O)NC(=O)[C@H](Cc2c[nH]c3ccccc23)NC(=O)[C@@H]2CCCN2C(=O)[C@@H](Cc2ccc(OCC)cc2)NC(=O)[C@H](Cc2cnc[nH]2)NC1=O | > 2500 nM |  | 340 nM (antagonist) | > 10000 nM | 60 nM (agonist) | 270 nM (agonist) | 430 nM (antagonist) | 

Further lines, with some results ahead:

EC50 (Melanocortin receptor 3 [6]) | IC50 (Melanocortin receptor 4 [7]) | IC50 (Melanocortin receptor 5 [8]) | IC50 (Melanocortin receptor 3 [9]) | EC50 [10] | EC50 (Melanocortin receptor 5 [11]) | IC50 [12] | SMILES | other results
1400 nM (agonist) | 1.2 µM (antagonist) | 4.1 nM (antagonist) | 1500 nM | 5.3 nM (agonist) | 2.5 nM (agonist) | 45 nM (antagonist) | CCCC[C@H](NC(C)=O)C(=O)N[C@H]1CC(=O)NCCCC[C@@H](C(N)=O)NC(=O)[C@H](Cc2c[nH]c3ccccc23)NC(=O)[C@@H]2CCCN2C(=O)[C@@H](Cc2ccc(-c3ccccc3)cc2)NC(=O)[C@H](Cc2c[nH]cn2)NC1=O | 
370 nM (agonist) | 0.57 µM (antagonist) | 0.72 nM (antagonist) | 1400 nM (antagonist) | 3.3 nM (agonist) | 0.37 nM (agonist) | 5.9 nM (antagonist) | CCCC[C@H](NC(C)=O)C(=O)N[C@H]1CC(=O)NCCCC[C@@H](C(N)=O)NC(=O)[C@H](Cc2c[nH]c3ccccc23)NC(=O)[C@@H]2CCCCN2C(=O)[C@@H](Cc2ccc(-c3ccccc3)cc2)NC(=O)[C@H](Cc2c[nH]cn2)NC1=O | 
